In ChEMBL document CHEMBL1140547, “Potent oxindole based human beta3 adrenergic receptor agonists” (Bioorg Med Chem Lett, 2007):

Assays:
[1] = target: T1, Beta-3 adrenergic receptor (Homo sapiens, UniProt P13945); experiment: Agonist activity at human beta-3 adrenergic receptor expressed in CHO cells assessed as cAMP level relative to isoproterenol; assay type: functional, cell-based
In short: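 CHO cells expressing human β3 adrenergic receptor; agonism read out as cAMP level. Intrinsic activity taken as the compound's maximal response expressed as percentage of the maximal response to isoproterenol at […]; n = 3.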
Target sequence in this assay (P13945 whole entry, looked up): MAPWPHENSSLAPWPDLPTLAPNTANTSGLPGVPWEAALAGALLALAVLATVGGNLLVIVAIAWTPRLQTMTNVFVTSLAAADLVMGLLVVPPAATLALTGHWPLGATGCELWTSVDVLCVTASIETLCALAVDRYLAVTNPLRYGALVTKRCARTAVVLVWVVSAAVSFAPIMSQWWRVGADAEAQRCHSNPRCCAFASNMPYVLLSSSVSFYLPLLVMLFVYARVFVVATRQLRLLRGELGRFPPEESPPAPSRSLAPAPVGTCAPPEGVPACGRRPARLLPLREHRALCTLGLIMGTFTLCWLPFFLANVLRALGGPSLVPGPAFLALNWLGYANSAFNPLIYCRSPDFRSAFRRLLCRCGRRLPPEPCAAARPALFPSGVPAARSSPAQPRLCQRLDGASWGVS

[2] = target: T1, Beta-3 adrenergic receptor; experiment: Agonist activity at human beta-3 adrenergic receptor expressed in CHO cells assessed as cAMP level; assay type: functional, cell-based
In short: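 cAMP accumulation measured in CHO cells expressing the human β receptor. Intrinsic activity is the compound's maximal response as a percentage of the maximal isoproterenol response.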
Target sequence in this assay (P13945 whole entry): as the sequence (P13945 whole entry, looked up) above

[3] = target: Beta-2 adrenergic receptor (Homo sapiens, UniProt P07550); experiment: Agonist activity at human beta-2 adrenergic receptor expressed in CHO cells assessed as cAMP level; assay type: functional, cell-based
[4] = target: Beta-1 adrenergic receptor (Homo sapiens, UniProt P08588); experiment: Agonist activity at human beta-1 adrenergic receptor expressed in CHO cells assessed as cAMP level; assay type: functional, cell-based
Cardiac atrium = experiment: Effect on rat atrial tachycardia assessed as increase in heart rate; assay type: functional
In short: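 Isolated rat atria were used to score tachycardia. The value is the maximal response, or the response at a single fixed high agonist level when no maximum was reached.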

Rattus norvegicus [5] = experiment: Reduction in respiratory quotient in diet induced obese Long Evans rat at 10 mg/kg, po after 20 hrs relative to control; assay type: functional; parameters: scale not given: the % may be the effect or the level left
In short: (§1)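 Diet-induced obese Long Evans rats received one oral dose (1 or 10 mg/kg) or vehicle. Indirect calorimetry tracked respiratory quotient over 24 h. RQ reduction and energy expenditure increase were expressed as % versus vehicle over 20 h. Food consumption was recorded in g. Statistical significance was assessed against vehicle.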

Rattus norvegicus [6] = experiment: Increase in energy expenditure in diet induced obese Long Evans rat at 10 mg/kg, po after 20 hrs relative to control; assay type: functional; in short: as §1
Rattus norvegicus [7] = experiment: Effect on food consumption in diet induced obese Long Evans rat at 10 mg/kg, po; assay type: functional; in short: as §1
Rattus norvegicus [8] = experiment: Reduction in respiratory quotient in diet induced obese Long Evans rat at 1 mg/kg, po after 20 hrs relative to control; assay type: functional; parameters: scale not given: the % may be the effect or the level left; in short: as §1
Rattus norvegicus [9] = experiment: Increase in energy expenditure in diet induced obese Long Evans rat at 1 mg/kg, po after 20 hrs relative to control; assay type: functional; in short: as §1
Rattus norvegicus [10] = experiment: Effect on food consumption in diet induced obese Long Evans rat at 1 mg/kg, po; assay type: functional; in short: as §1
[11] = Oral bioavailability in rat […]; assay type: ADME, organism-based; conditions: in vivo
[12] = target: Beta-3 adrenergic receptor (Rattus norvegicus, UniProt P26255); experiment: Agonist activity at rat beta-3 adrenergic receptor; assay type: functional
[13] = Oral bioavailability in F344 rat; conditions: in vivo

Sequence of Beta-1 adrenergic receptor (P08588 whole entry): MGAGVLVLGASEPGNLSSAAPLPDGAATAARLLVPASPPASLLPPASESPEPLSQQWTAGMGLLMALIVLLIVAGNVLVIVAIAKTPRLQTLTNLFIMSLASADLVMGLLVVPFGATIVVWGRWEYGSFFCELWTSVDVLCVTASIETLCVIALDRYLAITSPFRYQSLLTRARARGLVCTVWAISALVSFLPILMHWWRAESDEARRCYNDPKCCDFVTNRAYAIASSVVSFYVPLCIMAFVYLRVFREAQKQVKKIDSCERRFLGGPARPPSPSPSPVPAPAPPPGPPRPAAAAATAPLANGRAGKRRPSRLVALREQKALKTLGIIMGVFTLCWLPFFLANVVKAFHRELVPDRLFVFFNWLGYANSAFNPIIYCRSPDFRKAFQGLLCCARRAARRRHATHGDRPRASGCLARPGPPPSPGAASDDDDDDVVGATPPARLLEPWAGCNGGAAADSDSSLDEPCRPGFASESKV
Sequence of Beta-2 adrenergic receptor (P07550 whole entry): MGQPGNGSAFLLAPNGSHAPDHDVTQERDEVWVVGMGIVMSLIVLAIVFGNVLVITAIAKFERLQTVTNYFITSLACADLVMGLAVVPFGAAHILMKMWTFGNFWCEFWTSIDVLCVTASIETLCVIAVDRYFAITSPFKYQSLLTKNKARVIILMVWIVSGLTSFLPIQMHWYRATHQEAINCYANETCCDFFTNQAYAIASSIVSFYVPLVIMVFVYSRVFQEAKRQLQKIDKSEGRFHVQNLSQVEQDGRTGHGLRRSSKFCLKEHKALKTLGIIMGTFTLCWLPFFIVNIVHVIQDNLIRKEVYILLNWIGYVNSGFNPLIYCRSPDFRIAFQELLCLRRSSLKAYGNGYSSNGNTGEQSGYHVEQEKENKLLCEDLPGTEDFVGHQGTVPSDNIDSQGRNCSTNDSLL
Sequence of Beta-3 adrenergic receptor (Rattus norvegicus, UniProt P26255) (P26255 whole entry): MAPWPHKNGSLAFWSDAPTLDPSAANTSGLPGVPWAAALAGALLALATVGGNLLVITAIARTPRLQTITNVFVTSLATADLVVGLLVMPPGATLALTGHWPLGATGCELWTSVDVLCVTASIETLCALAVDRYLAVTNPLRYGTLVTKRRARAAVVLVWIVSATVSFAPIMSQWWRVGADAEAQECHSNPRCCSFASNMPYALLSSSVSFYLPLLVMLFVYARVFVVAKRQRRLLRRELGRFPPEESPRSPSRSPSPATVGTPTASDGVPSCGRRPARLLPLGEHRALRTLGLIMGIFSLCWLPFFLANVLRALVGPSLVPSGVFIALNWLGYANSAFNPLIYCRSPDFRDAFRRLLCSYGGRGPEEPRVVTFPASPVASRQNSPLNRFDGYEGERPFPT

Emax [1] [%] | EC50 [2] [nM] | EC50 [3] [µM] | EC50 [4] [µM] | bioavailability [11] [%] | EC50 [12] [nM] | bioavailability [13] [%] | SMILES | Activity (Cardiac atrium) [%] | Activity (Rattus norvegicus [5]) [%] | Activity (Rattus norvegicus [6]) [%] | Activity (Rattus norvegicus [7]) [g] | Activity (Rattus norvegicus [8]) [%] | Activity (Rattus norvegicus [9]) [%] | Activity (Rattus norvegicus [10]) [g]
72.6 | 12 | > 10 | > 10 |  |  |  | CC1C(=O)Nc2cccc(OC[C@@H](O)CNC(C)(C)Cc3ccc(Oc4ccc(C(N)=O)cn4)cc3)c21 (stereo not given in full) | 10.4 |  |  |  |  |  | 
66.3 | 10.6 | > 10 | > 10 |  |  |  | CC(C)(Cc1ccc(Oc2ccc(C(N)=O)cn2)cc1)NC[C@H](O)COc1cccc2c1C1(CCCC1)C(=O)N2 | 8.6 |  |  |  |  |  | 
15.6 | 12.3 | > 10 | > 10 |  |  |  | CC(C)(Cc1ccc(Oc2ccc(C(N)=O)cn2)cc1)NC[C@H](O)COc1cccc2c1C(Cc1ccccc1)C(=O)N2 (stereo not given in full) |  |  |  |  |  |  | 
41 | 8.3 | > 10 | > 10 |  |  |  | CC(C)(Cc1ccc(Oc2ccc(C(N)=O)cn2)cc1)NC[C@H](O)COc1cccc2c1C1(CCCCC1)C(=O)N2 | 16 |  |  |  |  |  | 
71.2 | 17.6 | > 10 | > 10 |  |  |  | CC(C)(Cc1ccc(Oc2ccc(C(N)=O)cn2)cc1)NC[C@H](O)COc1cccc2c1C1(CCC1)C(=O)N2 | 14.8 |  |  |  |  |  | 
48.5 | 268 | > 10 | > 10 |  |  |  | CC(C)(Cc1ccc(Oc2ccc(C(N)=O)cn2)cc1)NC[C@H](O)COc1cccc2c1C(Cc1ccccc1)(Cc1ccccc1)C(=O)N2 |  |  |  |  |  |  | 
41.7 | 13.9 | > 10 | > 10 |  |  |  | CC(C)C1C(=O)Nc2cccc(OC[C@@H](O)CNC(C)(C)Cc3ccc(Oc4ccc(C(N)=O)cn4)cc3)c21 (stereo not given in full) |  |  |  |  |  |  | 
49.4 | 14 | > 10 | > 10 |  |  |  | CC(C)CC1C(=O)Nc2cccc(OC[C@@H](O)CNC(C)(C)Cc3ccc(Oc4ccc(C(N)=O)cn4)cc3)c21 (stereo not given in full) |  |  |  |  |  |  | 
67.9 | 5.2 | > 10 | > 10 | 10 | 6.5 | 10 | CC(C)(Cc1ccc(Oc2ccc(C(N)=O)cn2)cc1)NC[C@H](O)COc1cccc2c1C(C)(C)C(=O)N2 | 9.7 | 45 | 14 | 11.8 | 31 | 8 | 13.7
50.5 | 24.4 | > 10 | > 10 |  |  |  | CC(C)(Cc1ccc(Oc2ccc(C(N)=O)cn2)cc1)NC[C@H](O)COc1cccc2c1CC(=O)N2 | 19.5 |  |  |  |  |  | 
14.2 | 2.7 | > 10 | > 10 |  |  |  | CCC1(CC)C(=O)Nc2cccc(OC[C@@H](O)CNC(C)(C)Cc3ccc(Oc4ccc(C(N)=O)cn4)cc3)c21 | 2 |  |  |  |  |  | 

SMILES | Emax [1] [%] | EC50 [2] [nM] | EC50 [3] [µM] | EC50 [4] [µM] | bioavailability [11] [%] | EC50 [12] [nM] | bioavailability [13] [%] | Activity (Cardiac atrium) [%] | Activity (Rattus norvegicus [5]) [%] | Activity (Rattus norvegicus [6]) [%] | Activity (Rattus norvegicus [7]) [g] | Activity (Rattus norvegicus [8]) [%] | Activity (Rattus norvegicus [9]) [%] | Activity (Rattus norvegicus [10]) [g]
CC(C)(Cc1ccc(Oc2ccc(C(N)=O)cn2)cc1)NC[C@H](O)COc1cccc2c1C1(CC1)C(=O)N2 | 76.8 | 6.6 | 0.0352 | 0.0583 |  |  |  | 13.2 |  |  |  |  |  | 
